Measured values reported in ChEMBL document CHEMBL1800061 (J Med Chem, 2010).
Values after ≈ are worked out from the molar mass of the structure shown. Active and inactive are the calls of the source. The calls are words filed in the database; no cut-off is given here.

Key:
Mus musculus [1] = experiment: Inhibition of cyclin-dependent kinase substrate RB phosphorylation at Thr 821 in nude BALB/c mouse PBMC at 25 mg/kg, po measured after 6 hrs by immunostaining and flow cytometric analysis; type: functional
Outline: (§1)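 Seven-week-old female nu/nu-BALB/c nude mice got a single oral gavage (vehicle 28% PEG300/5% dimethylacetamide/10% HPB cyclodextrin in water). Blood was taken by cardiac puncture at 6 h or 24 h, red cells were lysed, and PBMC were fixed and permeabilized. Cells were stained with Rb, Rb pThr821, PolII or PolII pSer2 antibodies plus an Alexa488 secondary, then read by flow cytometry; n=4 (n=3 at 100 mg/kg).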

[2] = Apparent permeability from apical to basolateral side in […] TC7 cells at 10 umol/L and pH 6.5/7.4; type: ADME, cell-based; conditions: Caco-2, pH 6.5
Outline: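 A-to-B permeability was measured across TC7 monolayers at pH 6.5/7.4 with a 10 μmol/L test concentration. Recovery was recorded, and propranolol served as the control.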

[3] = molecular target: G2/mitotic-specific cyclin-B1 (Homo sapiens) (UniProt P14635); experiment: Inhibition of cyclin B in human HCT116 cells assessed as decrease in protein level at 1 umol/L after 24 hrs by immunoblotting analysis; type: cell-based; conditions: HCT-116
Outline: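 HCT116 colon cancer cells were kept in DMEM with 10% FCS. Cells (8×10^5) were plated, dosed 24 h later, and exposed for 4 or 24 h. Whole-cell lysates were made in RIPA buffer with phosphatase and protease inhibitor cocktails and normalised by BCA protein assay. They were immunoblotted for phospho-sites, total proteins and cyclins.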

MCF7 = experiment: Cell cycle arrest in human MCF7 cells assessed as concomitant increase in cells at S phase at 1 to 10 umol/L after 24 hrs by propidium iodide staining based flow cytometric analysis; type: functional
[4] = Cmax in mouse at 10 mg/kg, ip; type: ADME, organism-based; parameters: dose 10 mg/kg, route intraperitoneal; conditions: in vivo
Outline: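 Mice given 10 mg/kg by the ip, iv or oral route. Plasma levels were measured at 8 time points, with 3 animals per route for po and iv. Parameters came from a noncompartmental model. AUCINF was extrapolated to infinity, and bioavailability was calculated from AUCINF. The terminal slope used 3 points.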

[5] = molecular target: Inhibitor of nuclear factor kappa-B kinase subunit beta (Homo sapiens) (UniProt O14920); experiment: Inhibition of IKK-beta assessed as residual enzyme activity at 10 uM
[6] = molecular target: Serine/threonine-protein kinase PLK1 (Homo sapiens) (UniProt P53350); experiment: Inhibition of okadaic acid-activated PLK1 assessed as residual enzyme activity at 10 uM
[7] = molecular target: T1, Calcium/calmodulin-dependent protein kinase kinase 2 (Homo sapiens, UniProt Q96RR4); experiment: Inhibition of CAMKKbeta at 0.1 uM
[8] = molecular target: Casein kinase I isoform alpha (Homo sapiens, UniProt P48729); experiment: Inhibition of CK1 assessed as residual enzyme activity at 10 uM
[9] = molecular target: Maternal embryonic leucine zipper kinase (Homo sapiens) (UniProt Q14680); experiment: Inhibition of MELK assessed as residual enzyme activity at 10 uM
Mus musculus [10] = experiment: Inhibition of cyclin-dependent kinase substrate RB phosphorylation at Thr 821 in nude BALB/c mouse PBMC at 50 mg/kg, po measured after 24 hrs by immunostaining and flow cytometric analysis; type: functional, organism-based; parameters: dose 50 mg/kg; outline: as §1
[11] = molecular target: Tyrosine-protein kinase Yes (Homo sapiens) (UniProt P07947); experiment: Inhibition of YES1 assessed as residual enzyme activity at 10 uM
[12] = molecular target: MAP kinase-activated protein kinase 2 (Homo sapiens) (UniProt P49137); experiment: Inhibition of MAPKAPK2 assessed as residual enzyme activity at 10 uM
HCT-116 [13] = experiment: Cell cycle arrest in human HCT116 cells assessed as reduction in cells at G1 phase at 1 to 10 umol/L after 24 hrs by propidium iodide staining based flow cytometric analysis; type: functional
Outline: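 HCT116 cells (4×10^5) were allowed to adhere for 24 h, then exposed to 1 or 10 μmol/L compound from DMSO for 24 h. Cells were fixed in 70% ethanol at 4 °C and stained overnight with RNase and propidium iodide. DNA content was read by flow cytometry. Results are from three independent experiments, with unpaired t test against the DMSO control.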

[14] = molecular target: Mitogen-activated protein kinase 15 (Homo sapiens) (UniProt Q8TD08); experiment: Inhibition of ERK8 at 10 umol/L
[15] = molecular target: T1, Calcium/calmodulin-dependent protein kinase kinase 2; experiment: Inhibition of CAMKKbeta assessed as residual enzyme activity at 10 uM
[16] = Aqueous solubility of the compound in PBS as pH 7.4; type: physicochemical
HCT-116 [17] = experiment: Antitumor activity against human HCT116 cells xenografted in nude BALB/c mouse assessed as decrease in tumor volume at 25 mg/kg/day, po measured after 14 days relative to control on day 1; type: functional; parameters: scale not given: the % may be the effect or the level left
[18] = molecular target: Tyrosine-protein kinase CSK (Homo sapiens) (UniProt P41240); experiment: Inhibition of CSK assessed as residual enzyme activity at 10 uM
[19] = molecular target: Ephrin type-B receptor 3 (Homo sapiens) (UniProt P54753); experiment: Inhibition of EPHB3 assessed as residual enzyme activity at 10 uM
[20] = molecular target: Cyclin-dependent kinase 4/cyclin D1 (Homo sapiens, UniProt P11802); experiment: Inhibition of CDK4/cyclinD1 assessed as amount of ATP […] by luciferase activity based PKLight assay; type: protein-complex assay
Outline: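 Purified recombinant CDK4/cycD1, CDK6/CycD1, CDK7/CycH/MAT1 or CDK9/CycT run with the supplier's substrate peptides under the manufacturer's protocol. Inhibition was read as ATP left at the end of the reaction, measured by luciferase luminescence (PKLight).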

[21] = molecular target: Fibroblast growth factor receptor 1 (Homo sapiens) (UniProt P11362); experiment: Inhibition of FGFR1 assessed as residual enzyme activity at 10 uM
Mus musculus [22] = experiment: Inhibition of cyclin-dependent kinase substrate […] phosphorylation at Ser5 in nude BALB/c mouse PBMC at 25 mg/kg, po measured after 6 hrs by immunostaining and flow cytometric analysis; type: functional
Outline: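 Female nu/nu-BALB/c athymic nude mice (7 weeks old) given a single oral gavage dose in 28% PEG300/5% dimethylacetamide/10% HPB cyclodextrin in water. PBMC were isolated from cardiac blood after red-cell lysis, then fixed, permeabilized and stained with primary antibodies (1:100, 1 h, RT) and an Alexa Fluor 488 secondary (1:200, 1 h). Read-out was flow cytometry; n=4 (n=3 at 100 mg/kg).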

[23] = molecular target: Serine/threonine-protein kinase pim-1 (Homo sapiens) (UniProt P11309); experiment: Inhibition of PIM1 assessed as residual enzyme activity at 10 uM
[24] = molecular target: Rho-associated protein kinase 2 (Homo sapiens) (UniProt O75116); experiment: Inhibition of ROCK 2 assessed as residual enzyme activity at 10 uM
[25] = Antiproliferative activity against human HUVEC cells after 72 hrs by sulforhodamine B assay; type: cell-based
Outline: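 HUVEC cells grown per supplier's protocols and treated with increasing concentrations for 72 h. Growth read by sulforhodamine B assay. Mean IC50 from at least three replicates, with SD.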

[26] = molecular target: Serine/threonine-protein kinase Chk1 (Homo sapiens) (UniProt O14757); experiment: Inhibition of CHK1 assessed as residual enzyme activity at 10 uM
[27] = Tmax in mouse at 10 mg/kg, ip; type: ADME, organism-based; parameters: dose 10 mg/kg, route intraperitoneal; conditions: in vivo

T1 sequence (Q96RR4 2-588 limits assumed): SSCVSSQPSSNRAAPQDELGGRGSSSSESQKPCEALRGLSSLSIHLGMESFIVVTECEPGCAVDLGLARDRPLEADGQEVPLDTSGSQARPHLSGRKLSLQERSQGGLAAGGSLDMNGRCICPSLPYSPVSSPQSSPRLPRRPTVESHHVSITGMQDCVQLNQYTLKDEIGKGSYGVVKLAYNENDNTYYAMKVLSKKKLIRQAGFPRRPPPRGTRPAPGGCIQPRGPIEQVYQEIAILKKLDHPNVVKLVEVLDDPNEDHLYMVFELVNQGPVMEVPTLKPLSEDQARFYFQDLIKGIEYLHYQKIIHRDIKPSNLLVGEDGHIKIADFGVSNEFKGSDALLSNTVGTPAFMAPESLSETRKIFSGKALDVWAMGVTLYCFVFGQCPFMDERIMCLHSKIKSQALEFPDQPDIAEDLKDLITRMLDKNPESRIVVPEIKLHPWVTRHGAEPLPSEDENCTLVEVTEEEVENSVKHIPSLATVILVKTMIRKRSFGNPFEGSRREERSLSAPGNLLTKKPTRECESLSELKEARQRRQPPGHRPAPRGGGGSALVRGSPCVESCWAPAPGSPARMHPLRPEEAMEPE
Serine/threonine-protein kinase Chk1 (Homo sapiens), sequence (O14757 whole entry): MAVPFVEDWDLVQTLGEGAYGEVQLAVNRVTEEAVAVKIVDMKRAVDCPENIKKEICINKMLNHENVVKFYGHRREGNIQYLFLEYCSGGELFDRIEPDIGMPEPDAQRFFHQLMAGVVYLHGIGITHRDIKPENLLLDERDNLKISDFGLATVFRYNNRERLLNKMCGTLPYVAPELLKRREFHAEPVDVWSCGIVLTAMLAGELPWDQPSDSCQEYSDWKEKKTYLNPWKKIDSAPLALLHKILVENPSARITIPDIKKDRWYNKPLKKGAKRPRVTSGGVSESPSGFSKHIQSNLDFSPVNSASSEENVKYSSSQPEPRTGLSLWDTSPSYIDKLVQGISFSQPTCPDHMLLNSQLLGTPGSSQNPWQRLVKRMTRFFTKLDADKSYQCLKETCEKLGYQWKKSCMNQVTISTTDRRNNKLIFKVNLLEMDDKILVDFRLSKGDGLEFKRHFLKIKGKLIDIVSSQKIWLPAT
MAP kinase-activated protein kinase 2 (Homo sapiens), sequence (P49137 whole entry, looked up): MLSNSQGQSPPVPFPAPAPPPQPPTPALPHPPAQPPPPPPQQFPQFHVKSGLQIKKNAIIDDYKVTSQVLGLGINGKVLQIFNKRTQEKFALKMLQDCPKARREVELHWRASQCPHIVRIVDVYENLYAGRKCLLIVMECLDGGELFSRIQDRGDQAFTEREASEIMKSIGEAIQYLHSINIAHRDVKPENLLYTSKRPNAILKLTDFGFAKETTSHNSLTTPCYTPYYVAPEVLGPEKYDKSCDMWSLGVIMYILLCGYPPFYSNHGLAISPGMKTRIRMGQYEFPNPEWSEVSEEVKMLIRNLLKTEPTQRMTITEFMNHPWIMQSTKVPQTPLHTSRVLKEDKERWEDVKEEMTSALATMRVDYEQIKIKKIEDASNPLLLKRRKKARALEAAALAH
G2/mitotic-specific cyclin-B1 (Homo sapiens), sequence (P14635 whole entry): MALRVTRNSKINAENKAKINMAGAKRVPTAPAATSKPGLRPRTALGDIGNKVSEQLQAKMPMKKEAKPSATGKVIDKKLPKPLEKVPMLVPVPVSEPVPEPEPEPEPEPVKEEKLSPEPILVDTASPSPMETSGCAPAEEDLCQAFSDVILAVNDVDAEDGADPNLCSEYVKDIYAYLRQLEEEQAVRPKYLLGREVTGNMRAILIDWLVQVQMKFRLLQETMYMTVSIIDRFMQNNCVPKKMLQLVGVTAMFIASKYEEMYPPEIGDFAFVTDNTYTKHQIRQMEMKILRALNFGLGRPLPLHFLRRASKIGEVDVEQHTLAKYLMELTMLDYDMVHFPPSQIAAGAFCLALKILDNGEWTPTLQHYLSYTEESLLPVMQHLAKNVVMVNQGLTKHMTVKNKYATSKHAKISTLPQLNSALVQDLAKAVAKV
Inhibitor of nuclear factor kappa-B kinase subunit beta (Homo sapiens), sequence (O14920 whole entry): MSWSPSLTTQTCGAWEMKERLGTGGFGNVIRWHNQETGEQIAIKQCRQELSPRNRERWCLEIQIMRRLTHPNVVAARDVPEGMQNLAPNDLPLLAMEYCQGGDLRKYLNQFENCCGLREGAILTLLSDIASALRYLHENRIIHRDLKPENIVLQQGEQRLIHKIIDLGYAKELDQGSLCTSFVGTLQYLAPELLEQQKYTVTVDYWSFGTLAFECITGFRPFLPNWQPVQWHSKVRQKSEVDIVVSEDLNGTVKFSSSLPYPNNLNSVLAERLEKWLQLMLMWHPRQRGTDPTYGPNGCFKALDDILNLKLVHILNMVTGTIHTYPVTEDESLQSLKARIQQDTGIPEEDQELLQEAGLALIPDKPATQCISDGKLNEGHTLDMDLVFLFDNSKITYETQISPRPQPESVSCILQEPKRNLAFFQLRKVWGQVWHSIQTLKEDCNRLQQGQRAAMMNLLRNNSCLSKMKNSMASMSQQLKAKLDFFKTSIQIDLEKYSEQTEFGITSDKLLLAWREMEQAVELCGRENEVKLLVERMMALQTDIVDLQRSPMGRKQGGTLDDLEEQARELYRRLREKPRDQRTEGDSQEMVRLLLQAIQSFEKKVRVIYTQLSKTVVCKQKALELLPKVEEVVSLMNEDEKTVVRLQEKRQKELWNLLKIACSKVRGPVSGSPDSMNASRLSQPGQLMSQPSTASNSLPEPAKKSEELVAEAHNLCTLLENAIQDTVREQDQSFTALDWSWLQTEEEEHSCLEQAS
Rho-associated protein kinase 2 (Homo sapiens), sequence (O75116 whole entry, looked up): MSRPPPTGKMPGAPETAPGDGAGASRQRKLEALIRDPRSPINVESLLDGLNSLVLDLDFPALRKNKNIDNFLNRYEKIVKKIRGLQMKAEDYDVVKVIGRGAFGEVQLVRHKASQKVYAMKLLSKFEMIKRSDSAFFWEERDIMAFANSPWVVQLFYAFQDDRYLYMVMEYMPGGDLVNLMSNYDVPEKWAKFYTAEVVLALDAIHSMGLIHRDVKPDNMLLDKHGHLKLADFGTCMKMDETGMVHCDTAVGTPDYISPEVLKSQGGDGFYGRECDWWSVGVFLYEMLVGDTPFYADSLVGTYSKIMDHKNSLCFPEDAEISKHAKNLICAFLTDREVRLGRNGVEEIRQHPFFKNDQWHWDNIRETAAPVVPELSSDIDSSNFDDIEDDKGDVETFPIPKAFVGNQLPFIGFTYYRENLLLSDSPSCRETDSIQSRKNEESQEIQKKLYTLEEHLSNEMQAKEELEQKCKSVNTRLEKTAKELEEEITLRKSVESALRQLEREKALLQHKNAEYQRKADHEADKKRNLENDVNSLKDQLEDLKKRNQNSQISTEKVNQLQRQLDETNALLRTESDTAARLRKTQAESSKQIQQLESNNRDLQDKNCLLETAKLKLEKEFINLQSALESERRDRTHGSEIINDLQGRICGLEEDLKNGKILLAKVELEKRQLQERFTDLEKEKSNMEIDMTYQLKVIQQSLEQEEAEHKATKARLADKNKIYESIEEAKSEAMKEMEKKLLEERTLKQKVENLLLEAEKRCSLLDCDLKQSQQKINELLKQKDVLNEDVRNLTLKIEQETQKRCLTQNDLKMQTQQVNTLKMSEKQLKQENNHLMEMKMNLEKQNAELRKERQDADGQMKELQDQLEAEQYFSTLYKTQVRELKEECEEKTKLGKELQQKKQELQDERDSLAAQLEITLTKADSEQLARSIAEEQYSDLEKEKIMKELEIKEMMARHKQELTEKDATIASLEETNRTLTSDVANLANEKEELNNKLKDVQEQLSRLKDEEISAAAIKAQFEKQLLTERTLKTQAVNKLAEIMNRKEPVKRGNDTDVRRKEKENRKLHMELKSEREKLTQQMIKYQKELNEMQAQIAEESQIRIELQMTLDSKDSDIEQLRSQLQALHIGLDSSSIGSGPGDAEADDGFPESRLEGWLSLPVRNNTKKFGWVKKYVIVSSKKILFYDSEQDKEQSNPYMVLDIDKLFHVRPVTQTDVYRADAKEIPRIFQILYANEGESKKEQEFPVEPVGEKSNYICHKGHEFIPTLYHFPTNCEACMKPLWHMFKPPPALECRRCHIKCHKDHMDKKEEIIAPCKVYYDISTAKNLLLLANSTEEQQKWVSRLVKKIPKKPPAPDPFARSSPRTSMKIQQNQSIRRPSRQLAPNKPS
Cyclin-dependent kinase 4/cyclin D1, sequence (P11802 whole entry): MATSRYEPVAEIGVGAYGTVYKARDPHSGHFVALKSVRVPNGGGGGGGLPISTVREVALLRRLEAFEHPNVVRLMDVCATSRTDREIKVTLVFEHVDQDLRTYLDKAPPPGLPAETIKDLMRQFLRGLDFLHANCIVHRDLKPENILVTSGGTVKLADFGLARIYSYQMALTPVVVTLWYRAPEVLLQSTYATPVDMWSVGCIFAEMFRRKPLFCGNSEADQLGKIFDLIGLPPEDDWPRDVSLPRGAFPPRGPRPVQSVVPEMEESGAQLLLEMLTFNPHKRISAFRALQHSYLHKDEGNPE
Cyclin-dependent kinase 4/cyclin D1, sequence (P24385 whole entry, further chain): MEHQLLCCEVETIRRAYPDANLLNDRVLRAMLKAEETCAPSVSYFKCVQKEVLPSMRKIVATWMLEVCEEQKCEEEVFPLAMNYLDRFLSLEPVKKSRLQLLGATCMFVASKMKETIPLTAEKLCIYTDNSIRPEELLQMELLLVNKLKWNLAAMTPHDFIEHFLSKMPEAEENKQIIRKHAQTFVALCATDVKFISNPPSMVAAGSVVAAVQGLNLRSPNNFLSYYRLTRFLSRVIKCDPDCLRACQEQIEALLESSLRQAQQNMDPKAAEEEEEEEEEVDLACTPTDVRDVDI
Casein kinase I isoform alpha, sequence (P48729 2-337 limits assumed): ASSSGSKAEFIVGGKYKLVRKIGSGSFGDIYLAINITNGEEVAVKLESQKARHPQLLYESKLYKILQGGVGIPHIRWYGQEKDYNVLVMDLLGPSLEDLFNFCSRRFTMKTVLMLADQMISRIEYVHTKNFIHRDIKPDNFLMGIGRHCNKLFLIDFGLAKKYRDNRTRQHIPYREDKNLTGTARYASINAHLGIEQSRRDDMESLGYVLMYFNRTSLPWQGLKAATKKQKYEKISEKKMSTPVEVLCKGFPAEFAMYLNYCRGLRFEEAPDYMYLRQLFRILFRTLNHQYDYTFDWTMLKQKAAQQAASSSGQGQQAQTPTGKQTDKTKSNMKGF

Compound: CC(C)c1cnn2c(NCc3ccccc3)cc(N[C@@H](CO)[C@H](O)CO)nc12
- inhibition in vivo at 25 mg/kg (Mus musculus [1]): 60%
- Papp A→B at 10 µM [2]: 9.7 ×10⁻⁶ cm/s
- inhibition [3]: Active
- Activity (MCF7): Active
- Cmax [4]: 5600 ng/mL
- Activity [5]: 80%
- Activity [6]: 97%
- inhibition [7]: < 50%
- Activity [8]: 19%
- Activity [9]: 88%
- inhibition (Mus musculus [10]): inactive
- Activity [11]: 89%
- Activity [12]: 111%
- Activity (HCT-116 [13]): Active
- inhibition [14]: 74%
- Activity [15]: 23%
- solubility [16]: 54 µM (≈ 20.8 µg/mL)
- Activity (HCT-116 [17]): 50%
- Activity [18]: 77%
- Activity [19]: 72%
- IC50 [20]: 20 µM
- Activity [21]: 86%
- inhibition in vivo at 25 mg/kg (Mus musculus [22]): 25%
- Activity [23]: 103%
- Activity [24]: 102%
- GI50 at 72 h [25]: 6.3 µM
- Activity [26]: 98%
- Tmax [27]: 30 min
